For orientation: apparent Kd means the concentration giving half-maximal binding under the conditions of the assay.

For this data set, the system named is MS2 coat protein. The data set is described as follows: apparent Kd, MS2 coat protein; higher = weaker binding; RNA-MaP array; FMN 200 µM where present. In short, it runs like this:
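Green signal from SNAP-549-labelled MS2 coat protein was normalised to red-channel RNA signal and to the median Fmax of control clusters. The protein was titrated from 0.7 or 1.5 nM, doubling to 3 µM, without and then with constant ligand, over designs transcribed by stalled E. coli RNA polymerase on Illumina sequencing-chip clusters, in 100 mM Tris-HCl pH 7.5, 80 mM KCl, 4 mM MgCl2, BSA, DTT, yeast tRNA and Tween-20. The apparent Kd is the median of filtered per-cluster binding-curve fits.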

The mark [1] stands for this setting: designed as: OFF switch for flavin mononucleotide, no ligand.
Setting [2] is: ligand present: flavin mononucleotide, designed as: OFF switch for flavin mononucleotide.
The mark [3] stands for this setting: designed as: ON switch for flavin mononucleotide, no ligand.
The mark [4] stands for this setting: ligand present: flavin mononucleotide, designed as: ON switch for flavin mononucleotide.

“GGAUUACAAAUUUAUUUAAUUCACAUGAGGAUCACCCAUGUGUAGGAUAUGCUAGUUAAGUAAUAGCAGAAGGACAUGUGCCUU”: the “apparent Kd” value came out at 8.82 nM under setting [1] and 9.26 nM under setting [2].
In the case of “GUGCACACUCGAGGAUAUCGGAGUUUUCUUCUUUGAGAAGGCGAUUCGUGCCGUGUUAUUUUGGACAUGAGGAUCACCCAUGUG”, the “apparent Kd” value runs as follows: under setting [3], 66 nM; under setting [4], 36.8 nM.
As for “GGUUCCUUCACAGGAUAUGCUAUCCUUUGGGUAGCAGAAGGGUGAUACAUGAGGAUCACCCAUGUGGAGCCAGGGCGUGAGCCC”, the “apparent Kd” value by setting is: under setting [3], 1260 nM; under setting [4], 428 nM.
“UGUCGGAGCAGAGGAUAUUACAUGAGGAUCACCCAUGUAUGAACCAAUAGCUGGAAACAGCGAUGUAAGAAGGCUGCUCCGACA”: the “apparent Kd” value runs as follows: under setting [1], 10.2 nM; under setting [2], 124 nM.
“AUUAAGCAGCAGGAUAUAAUUAUCUGAAGGUGGUUAGAAGGGCUGACAUGAGGAUCACCCAUGUGCUCUUCGUG”: the “apparent Kd” value is, setting by setting: under setting [1], 16.2 nM; under setting [2], 32.2 nM.
Consider “GUUAAACAUGAGGAUCACCCAUGUCAAUGUAGUCGAGGAUAUGGGCAGCUAUGAGGCGUACUAGAAGGCGAAGAGU”, for which the “apparent Kd” value reads like this: under setting [3], 361 nM; under setting [4], 178 nM.
Turning to “ACAUGUAAUGCAGGAUAUUUUACACAUGAGGAUCACCCAUGUGACCAGAGGAAUUGCUAUGAGUAAAAGAAGGGUAUGUACAUG”, the “apparent Kd” value under setting [1] is 72.3 nM and the “apparent Kd” value under setting [2] worked out at 86.4 nM.
Take “AACAGCUCGUCAGGAUAUAUUAUCUUUUAAUGUAUUUAUGUACAUGAGGAUCACCCAUGUUGUUUGUAGAAGGGACGAGCUGAA”: the “apparent Kd” value runs as follows: under setting [1], 11.1 nM; under setting [2], 13.1 nM.
Consider “UGAUCCGUGUAGGAUAUCUGUUGGCCGCCGACUGGAGAAGGGCACACAUGAGGAUCACCCAUGUGUGGGCAUAA”, for which the “apparent Kd” value is, setting by setting: under setting [1], 17.8 nM; under setting [2], 19.6 nM.
The matching figures for “CCUAGUUGGUAAGGAUAUCCUACACUGUUCUGACCCGUGCAAGCUACAUGAGGAUCACCCAUGUGGGAGAAGGUGCGUCAACGU”: 12.7 nM and 11.9 nM.
For the sequence “UUAUUGUAUGUAGGAUAUGCAUAUUAUUAUUAUGCAGAAGGACAUGAGGAUCACCCAUGUAUAUUAUUAUUAUAUAUUAUAUAU”, the “apparent Kd” value reads like this: under setting [1], 32.3 nM; under setting [2], 60.9 nM.
The matching figures for “AUCCGACAUGAGGAUCACCCAUGUCAGGAUAUGGACUGACACCGAAAGAGUGGAGGAACCAGAAGGGACUGGGC”: 27.7 nM and 46.5 nM.
The matching figures for “CAUUUACAGGGAGGAUAUACAUGAGGAUCACCCAUGUCAUCAUACGAUCUUUCUUUUGUAUGAGUGUAGAAGGCCCAACUACCA”: 13.6 nM and 14.6 nM.
On to “GCCUUAUCGGUCAGGAUAUACACCCGUCAGUUGUUGUAGAAGGGACAUGAGGAUCACCCAUGUACAUUACAUUG”, for which the “apparent Kd” value reads like this: under setting [1], 21.8 nM; under setting [2], 45.5 nM.
Take “AGCUACGUUUCGUAGCAGCUAGGUGAGGAUAUUCAAUUUUUCACAUGAGGAUCACCCAUGUAUGUGAAGAAGGCGCCUAGAAAG”: the “apparent Kd” value amounted to 13.3 nM under setting [3] and 4.77 nM under setting [4].
As for “AGUCGGAGCAGAGGAUAUAUACAUGAGGAUCACCCAUGUGAAUGAAUAAGCUGGAAACAGCAUGUAUAGAAGGCUGCUCCGACA”, the “apparent Kd” value was 352 nM under setting [1] and 603 nM under setting [2].
The like results for “GAGAAGUCAGGAUAUCCAUGGCGGCACUUGCGUGGUGGCGUGGAGAAGGGACAUGAGGAUCACCCAUGUAAAGC” were, in that order, 54 nM and 34.9 nM.
The matching figures for “AAGUCGCUAGGAGGAUAUACAUGAUCUCACACAUGUACCGCUCACGCCACAUGAGGAUCACCCAUGUAGAAGGCCUAGAGAGGU”: 23.4 nM and 62.4 nM.
For “CUACCUUAUGAGAAGGCGAUCAUGAAACAUGAUCGAGGAUAUCAUGUAAACAUGAGGAUCACCCAUGUAUGGGUAUUAUGGUAG”, the “apparent Kd” value under setting [3] amounted to 331 nM and the “apparent Kd” value under setting [4] was 40.4 nM.
“GAGUGACAUGAGGAUCACCCAUGUGAGGAUAUCGGACGGACCAAAUUAACAACAACCGCGAGAAGGCACAUCGG”: the “apparent Kd” value under setting [1] was 146 nM and the “apparent Kd” value under setting [2] is 135 nM.
Take “CUUUUGUGAGGAUAUCAGUAGUAAUAAAAUAAAAUAACUACUGAGAAGGCACAUGAGGAUCACCCAUGUUCCUC”: the “apparent Kd” value amounted to 32 nM under setting [1] and 145 nM under setting [2].
The like results for “GUACUGAAGCUUUGCUUUAGUCGUACAUGAGGAUCACCCAUGUAGGAUAUGGUAGGCUAUGCUUACUAGAAGGAUAGAGUGAUC” were, in that order, 88.8 nM and 46.4 nM.
Regarding “UAAGUAAGUGCAGGAUAUUUAAGAAGAACAUGAGGAUCACCCAUGUGAGGAUCACCCAUGUAAAAGGAGAAGGGCAGAGUAUGA”, the “apparent Kd” value came out at 960 nM under setting [1] and 1220 nM under setting [2].
The matching figures for “GACACUAGUGUUAGGAUAUGUGUGAGGGACCGCAAACAGAAGGAACAUGAGGAUCACCCAUGUGAUGGUUCUGA”: 21.5 nM and 20.4 nM.
The matching figures for “AUCUAGUCAGGAUAUACGAACCGAUGAAUCGGACGGAACGAACAUGAGGAUCACCCAUGUAGAAGGGACACUCA”: 162 nM and 163 nM.
The like results for “GUCAGCUCGUGAGGAUAUACAACACUGCUUCGGCAGUGUAUUAAGAUCACAUGAGGAUCACCCAUGUAGAAGGCACGAGCUCAU” were, in that order, 15.2 nM and 246 nM.
“CUCUUGUUAGGAUAUCAAACUGGCGGCGGAGCCGGCAGUAGUGAGAAGGGACAUGAGGAUCACCCAUGUAAGAA”: the “apparent Kd” value is, setting by setting: under setting [1], 81.9 nM; under setting [2], 155 nM.
For the sequence “AAAAGACAUGAGGAUCACCCAUGUGAAAACGUAGGAGGAUAUGUCGUGAAAAAAGACUUGACAGAAGGCCUGUGUC”, the “apparent Kd” value runs as follows: under setting [3], 97.7 nM; under setting [4], 30.8 nM.
Regarding “AAGGACUGUAAAUAAGUAGAAAUACAUGAGGAUCACCCAUGUAAGGAUAUCGUCAGGAAUACUGACGAGAAGGUACAUCAGUCC”, the “apparent Kd” value under setting [1] was 14.5 nM and the “apparent Kd” value under setting [2] was determined as 18.6 nM.
As for “AAAAAACAUGAGGAUCACCCAUGUGAGGAUAUUGGUAUUCAGGGUAUAAUCUCAAUAGCGAGAAGGCGCAUAAA”, the “apparent Kd” value was 43.6 nM under setting [1] and 44.3 nM under setting [2].
As for “UUUACAUGAGGAUCACCCAUGUAUAGAACGGUUAAUCAAAGUGAGGAUAUACAUAAUUUUGUAUUGUAGAAGGCACUGGGUACA”, the “apparent Kd” value stood at 15.2 nM under setting [3] and 19.3 nM under setting [4].
On to “GAAUAAUUGAUCCUUUUUUAUUACAUGAGGAUCACCCAUGUGCAGGAUAUCGAUUGUUUUAGUUUCGAGAAGGGCAAGAACUGU”, for which the “apparent Kd” value under setting [1] was found to be 219 nM and the “apparent Kd” value under setting [2] came to 255 nM.
The matching figures for “CUAUGAAGAAUAGGAUAUUCGAUCAAGAGGAUAGAAGAAGGGUUACAUGAGGAUCACCCAUGUAUGCACAUGAGGAUCCCUUAG”: 98.4 nM and 107 nM.
As to “AAACUCAGAGGAUAUACAUAACACAGACUCUUCAUGCGUUCACAUGAGGAUCACCCAUGUAGAAGGCUGACAAC”, the “apparent Kd” value reads like this: under setting [1], 23.2 nM; under setting [2], 85.1 nM.
Take “UGUUGUAUUACAGGAUAUCUAGUAUUUUUAUUCAGAGAAGGGUAUUCACAUGAGGAUCACCCAUGUAUAUACGAGGAAGUUGUG”: the “apparent Kd” value turned out to be 45.2 nM under setting [3] and 46.2 nM under setting [4].
Take “AGAUCAUCAGGAUAUACAUGGGUGAAAAAAGUAUAUCCACUACAUGAGGAUCACCCAUGUAGAAGGGAUGAUCA”: the “apparent Kd” value is, setting by setting: under setting [1], 17.3 nM; under setting [2], 15.1 nM.

The record behind these values is the EternaBench riboswitch data.
